Assay results: ChEMBL document CHEMBL3596140, “Bisleuconothine A Induces Autophagosome Formation by Interfering with AKT-mTOR Signaling Pathway” (J Nat Prod, 2015)
The source made the active and inactive calls. No cut-off for these calls is given here.

Columns and labels:
[1] = system: A549; assay: Prevention of autophagosome degradation in human A549 cells assessed as upregulation of p62 expression at 5 uM after 6 hrs by Western blot analysis; format: functional, cell-based
How it was run: (§1)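 A549 cells kept in serum-free medium for 1 h, then exposed to 6 μM compound or 5 μM everolimus, with or without bafilomycin A1 (400 nM), for 6 h. LC3 and p62 levels in lysates assessed by Western blot to follow autophagic flux.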

[2] = system: A549; assay: Induction of autophagy in human A549 cells assessed as increase in conversion of LC3-1 to LC3-2 at 5 uM after 6 hrs by Western blot analysis; format: functional, cell-based; how it was run: as §1
[3] = system: A549; assay: Induction of autophagic punctation in human A549 cells assessed as increase of puncta with LC3 at 5 uM after 6 hrs by immunofluorescence staining-based microscopic analysis relative to control; format: functional, cell-based
How it was run: (§2)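 A549 cells on chamber slides placed in serum-free medium for 1 h, then exposed for 6 h to 6 μM compound, 5 μM everolimus or 400 nM bafilomycin A1. Fixed in ice-cold methanol for 15 min at −20 °C and blocked. Stained for LC3B, LAMP2 and p62 with Alexa Fluor 488/546/647 secondaries, mounted with DAPI, and puncta assessed by fluorescence microscopy.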

[4] = system: A549; assay: Induction of autophagic punctation in human A549 cells assessed as increase of puncta with p62 at 5 uM after 6 hrs by immunofluorescence staining-based microscopic analysis relative to control; format: functional, cell-based; how it was run: as §2
[5] = target: Serine/threonine-protein kinase mTOR (Homo sapiens) (UniProt P42345); assay: Inhibition of mTOR phosphorylation at ser2448 in human A549 cells at 5 uM after 3 to 24 hrs by Western blot analysis; format: cell-based
How it was run: (§3)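 A549 total lysates harvested 3, 6, 12 or 24 h after exposure to 6 μM compound or 5 μM everolimus. Western blot on PVDF with antibodies to phospho-mTOR Ser2448, phospho-AKT Thr308 and Ser473, phospho-p70S6K Thr389, phospho-PDK1 Ser241 and PRAS40 Thr246, alongside total proteins and β-actin.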

[6] = target: Serine/threonine-protein kinase mTOR (Homo sapiens) (UniProt P42345); assay: Inhibition of mTOR in human A549 cells assessed as downregulation of p70S6K phosphorylation at thr389 at 5 uM after 3 to 24 hrs by Western blot analysis; format: cell-based; how it was run: as §3
[7] = system: A549; assay: Inhibition of AKT in human A549 cells assessed as downregulation of PRAS40 phosphorylation at thr246 at 5 uM after 3 to 12 hrs by Western blot analysis; format: cell-based; how it was run: as §3

inhibition [5]: Active
inhibition [6]: Active
Structure (SMILES): CO[C@H]1C[C@@H]2CC[C@@H](C)[C@@](O)(O2)C(=O)C(=O)N2CCCC[C@H]2C(=O)O[C@H]([C@H](C)C[C@@H]2CC[C@@H](OCCO)[C@H](OC)C2)CC(=O)[C@H](C)/C=C(\C)[C@@H](O)[C@@H](OC)C(=O)[C@H](C)C[C@H](C)/C=C/C=C/C=C/1C
Activity [1]: inactive
Activity [2]: Active
Activity [3]: inactive
Activity [4]: inactive
inhibition [7]: inactive
